Test results reported in ChEMBL document CHEMBL1141057, “Synthesis and antibacterial activity of a novel series of DNA gyrase inhibitors: 5-[(E)-2-arylvinyl]pyrazoles” (Bioorg Med Chem Lett, 2005).
Converted amounts (≈) assume the structure as drawn.

Assays:
Escherichia coli [1] = test: Minimal inhibitory concentration against Escherichia coli NIHJ JC-2; susceptible strain; assay type: functional
Method in brief: (§1)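 MIC determined by the microdilution method.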

Staphylococcus aureus [2] = test: Minimal inhibitory concentration against Staphylococcus aureus FDA 209P; susceptible strain; assay type: functional
Method in brief: (§2)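 MIC determined by the microdilution method against Gram-positive strains, including a susceptible strain and a multidrug-resistant S. aureus strain.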

Staphylococcus aureus [3] = test: Minimal inhibitory concentration against Staphylococcus aureus KMP9; multidrug resistant strain; assay type: functional; method in brief: as §2
Escherichia coli [4] = test: Minimal inhibitory concentration against Escherichia coli W3110 delta acrA; A multidrug efflux pump mutant; assay type: functional; method in brief: as §1
Streptococcus pneumoniae [5] = test: Minimal inhibitory concentration against Streptococcus pneumoniae KT2524 (PRSP); sparfloxacin, clarithromycin, ampicillin resistant strain; assay type: functional
Enterococcus faecium [6] = test: Minimal inhibitory concentration against Enterococcus faecium KU1778 (VRE); sparfloxacin, clarithromycin, ampicillin, vancomycin resistant strain; assay type: functional
Staphylococcus aureus [7] = test: Minimal inhibitory concentration against Staphylococcus aureus FDA 209P(MSSA); susceptible strain; assay type: functional
Enterococcus faecium [8] = test: Minimal inhibitory concentration against Enterococcus faecium ATCC 19434 (VSE); susceptible strain; assay type: functional
Streptococcus pneumoniae [9] = test: Minimal inhibitory concentration against Streptococcus pneumoniae ATCC 49619 (PSSP); susceptible strain; assay type: functional
Staphylococcus aureus [10] = test: Minimal inhibitory concentration against Staphylococcus aureus KMP9 (MRSA); sparfloxacin, clarithromycin, ampicillin resistant strain; assay type: functional
[11] = target: T1, DNA topoisomerase 4 subunit A (Escherichia coli K-12, UniProt P0AFI2); test: Inhibitory activity against decatenation of DNA topoisomerase IV isolated from Escherichia coli
T1 sequence (P0AFI2 whole entry): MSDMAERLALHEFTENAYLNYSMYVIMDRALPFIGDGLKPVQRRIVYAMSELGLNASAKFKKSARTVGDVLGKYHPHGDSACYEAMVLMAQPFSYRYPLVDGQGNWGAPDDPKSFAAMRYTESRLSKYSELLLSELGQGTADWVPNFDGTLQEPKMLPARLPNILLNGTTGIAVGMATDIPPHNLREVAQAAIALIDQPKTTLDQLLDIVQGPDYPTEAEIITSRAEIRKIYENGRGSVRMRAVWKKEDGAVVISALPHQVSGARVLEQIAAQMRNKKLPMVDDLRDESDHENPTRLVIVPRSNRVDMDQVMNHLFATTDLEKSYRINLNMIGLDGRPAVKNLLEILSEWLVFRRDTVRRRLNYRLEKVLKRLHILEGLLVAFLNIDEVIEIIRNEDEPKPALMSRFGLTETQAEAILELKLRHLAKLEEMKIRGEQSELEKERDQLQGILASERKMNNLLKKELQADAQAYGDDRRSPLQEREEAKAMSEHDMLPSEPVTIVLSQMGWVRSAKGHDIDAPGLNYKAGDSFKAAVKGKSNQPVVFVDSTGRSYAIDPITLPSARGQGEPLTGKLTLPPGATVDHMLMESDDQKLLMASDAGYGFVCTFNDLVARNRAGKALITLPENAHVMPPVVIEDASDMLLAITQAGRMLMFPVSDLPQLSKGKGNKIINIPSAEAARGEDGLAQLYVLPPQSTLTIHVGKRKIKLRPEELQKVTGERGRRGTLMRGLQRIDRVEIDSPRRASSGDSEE

DNA gyrase = DNA gyrase (Escherichia coli, UniProt P0AES4+P0AES6); test: Inhibitory activity against supercoiling activity of DNA gyrase isolated from Escherichia coli; assay type: protein-complex assay
Staphylococcus aureus [12] = test: 4 Minimal inhibitory concentration against Staphylococcus aureus KMP9; multidrug resistant strain; assay type: functional; method in brief: as §2

Row | Structure (SMILES) | MIC (Escherichia coli [1]) [µg/mL] | MIC (Staphylococcus aureus [2]) [µg/mL] | MIC (Staphylococcus aureus [3]) [µg/mL] | MIC (Escherichia coli [4]) [µg/mL] | MIC (Streptococcus pneumoniae [5]) [µg/mL] | MIC (Enterococcus faecium [6]) [µg/mL] | MIC (Staphylococcus aureus [7]) [µg/mL] | MIC (Enterococcus faecium [8]) [µg/mL] | MIC (Streptococcus pneumoniae [9]) [µg/mL] | MIC (Staphylococcus aureus [10]) [µg/mL] | IC50 [11] [µM] | IC50 (DNA gyrase) [µM] | MIC (Staphylococcus aureus [12]) [µg/mL]
1 | Clc1ccc(/C=C/c2cc(C3CCNCC3)[nH]n2)cc1Cl | 8 (≈ 24.8 µM) | 4 (≈ 12.4 µM) | 4 (≈ 12.4 µM) | 4 (≈ 12.4 µM) |  |  |  |  |  |  |  |  | 
2 | Clc1cccc(-n2nc(C3CCNCC3)cc2/C=C/c2c(Cl)cccc2Cl)c1 | 64 (≈ 148 µM) | 4 (≈ 9.24 µM) | 4 (≈ 9.24 µM) | 4 (≈ 9.24 µM) | 4 (≈ 9.24 µM) | 8 (≈ 18.5 µM) | 4 (≈ 9.24 µM) | 8 (≈ 18.5 µM) | 4 (≈ 9.24 µM) | 4 (≈ 9.24 µM) |  |  | 
3 | Cn1cc(/C=C/c2cc(C3CCNCC3)nn2-c2cccc(Cl)c2)c2cc(Cl)ccc21 | > 128 | 2 (≈ 4.43 µM) | 2 (≈ 4.43 µM) | 4 (≈ 8.86 µM) | 1 (≈ 2.22 µM) | 1 (≈ 2.22 µM) | 2 (≈ 4.43 µM) | 2 (≈ 4.43 µM) | 1 (≈ 2.22 µM) | 2 (≈ 4.43 µM) | 35.4 |  | 
4 | Clc1cccc(-n2nc(C3CCNCC3)cc2/C=C/c2cc3cc(Cl)ccc3[nH]2)c1 | 16 (≈ 36.6 µM) | 2 (≈ 4.57 µM) | 4 (≈ 9.15 µM) | 4 (≈ 9.15 µM) |  |  |  |  |  |  |  |  | 
5 | Clc1cccc(Cl)c1CCc1cc(C2CCNCC2)[nH]n1 | 128 (≈ 395 µM) | 32 (≈ 98.7 µM) | 64 (≈ 197 µM) | 64 (≈ 197 µM) |  |  |  |  |  |  |  |  | 
6 | Clc1cccc(Cl)c1/C=C/c1cc(C2CCNCC2)[nH]n1 | > 128 | 128 (≈ 397 µM) | > 128 | > 128 |  |  |  |  |  |  |  |  | 
7 | Clc1ccc(COc2ccc(/C=C/c3cc(C4CCNCC4)[nH]n3)cc2)cc1Cl | 4 (≈ 9.34 µM) | 2 (≈ 4.67 µM) | 2 (≈ 4.67 µM) | 2 (≈ 4.67 µM) | 1 (≈ 2.33 µM) | 1 (≈ 2.33 µM) | 2 (≈ 4.67 µM) | 2 (≈ 4.67 µM) | 2 (≈ 4.67 µM) | 2 (≈ 4.67 µM) | 64.9 | 32.4 | 
8 | Clc1cccc(-n2nc(C3CCNCC3)cc2/C=C/c2ccc(Cl)c(Cl)c2)c1 | 16 (≈ 37 µM) | 8 (≈ 18.5 µM) |  | 4 (≈ 9.24 µM) |  |  |  |  |  |  |  |  | 4 (≈ 9.24 µM)
9 | Clc1cccc(-n2nc(C3CCNCC3)cc2/C=C/c2c[nH]c3ccc(Cl)cc23)c1 | 8 (≈ 18.3 µM) | 1 (≈ 2.29 µM) | 1 (≈ 2.29 µM) | 4 (≈ 9.15 µM) | 2 (≈ 4.57 µM) | 2 (≈ 4.57 µM) | 1 (≈ 2.29 µM) | 2 (≈ 4.57 µM) | 2 (≈ 4.57 µM) | 1 (≈ 2.29 µM) | 31.8 | 18.3 | 
10 | Clc1cccc(-n2nc(C3CCNCC3)cc2CCc2c(Cl)cccc2Cl)c1 | > 128 | 32 (≈ 73.6 µM) | 32 (≈ 73.6 µM) | 16 (≈ 36.8 µM) |  |  |  |  |  |  |  |  | 
11 | Clc1cccc(-n2nc(C3CCNCC3)cc2/C=C/c2ccc(OCc3ccc(Cl)c(Cl)c3)cc2)c1 | 32 (≈ 59.4 µM) | 2 (≈ 3.71 µM) | 4 (≈ 7.42 µM) | 4 (≈ 7.42 µM) |  |  |  |  |  |  |  |  | 
12 | Clc1cccc(-n2nc(C3CCNCC3)cc2CCc2c[nH]c3ccc(Cl)cc23)c1 | 64 (≈ 146 µM) | 16 (≈ 36.4 µM) | 16 (≈ 36.4 µM) | 16 (≈ 36.4 µM) | 8 (≈ 18.2 µM) | 16 (≈ 36.4 µM) | 16 (≈ 36.4 µM) | 16 (≈ 36.4 µM) | 16 (≈ 36.4 µM) | 16 (≈ 36.4 µM) |  |  | 
